# Several values for one entry are separate records, joined by “and”; a condition that tells them apart may be missing. Identical values can stand only once.
# Tested on: U2OS
# Experiment: Multiplex assay against U2OS
# Assay type: toxicity, cell-based
# Conditions: human, number of replicates 2
# In short: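 Cells were classed with CellPathfinder machine-learning gating, first as Hoechst high-intensity objects or normal cells, then (normal cells) as healthy, pyknosed or fragmented nuclei, and finally (pyknosed cells) as mitotic or apoptotic. Staining of live cells at seeding used Hoechst33342, BioTracker Green Microtubule Cytoskeleton Dye, MitoTracker Red and Annexin V Alexa Fluor 680, with imaging on a CQ1 microscope at 37°C and 5% CO2 after compound addition. Tubulin, mitochondrial-mass and membrane-permeability phenotypes are per cents of healthy-nucleus cells.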
# [1] = 12 h, 1 µM, compound concentration 1 uM
# [2] = 12 h, 10 µM, compound concentration 10 uM
# [3] = 24 h, 1 µM, compound concentration 1 uM
# [4] = 24 h, 10 µM, compound concentration 10 uM
# [5] = 48 h, 1 µM, compound concentration 1 uM
# [6] = 48 h, 10 µM, compound concentration 10 uM
smiles,measurement,setting,value
Cc1cn(CCN2CCN(c3ccccc3-c3cc(C#N)cc(C(=O)NCCCN4CCCC4)c3)CC2)c2ccccc12,Population Apoptotic (%),[1],100% and 75%
same,Population Healthy Nuclei (%),[1],73% and 79%
same,Population Hoechst High Intensity Objects (%),[1],0%
same,Population Membrane Permeable-Phenotype (%),[1],8% and 10%
same,Population Mitochondria Different-Phenotype (%),[1],25% and 38%
same,Population Mitotic Cells (%),[1],0% and 25%
same,Population Normal (%),[1],100%
same,Population Pyknosed Nuclei (%),[1],10% and 16%
same,Population Tubulin-Different-Phenotype (%),[1],38% and 27%
same,Population Apoptotic (%),[2],100% and 82%
same,Population Fragmented Nuclei (%),[2],37% and 13%
same,Population Healthy Nuclei (%),[2],37% and 53%
same,Population Hoechst High Intensity Objects (%),[2],0%
same,Population Membrane Permeable-Phenotype (%),[2],33% and 41%
same,Population Mitochondria Different-Phenotype (%),[2],62% and 56%
same,Population Mitotic Cells (%),[2],0% and 17%
same,Population Normal (%),[2],100%
same,Population Pyknosed Nuclei (%),[2],25% and 33%
same,Population Tubulin-Different-Phenotype (%),[2],91%
same,Total Cell Count,[2],64 and 135
same,Population Apoptotic (%),[3],73% and 87%
same,Population Healthy Nuclei (%),[3],54% and 85%
same,Population Hoechst High Intensity Objects (%),[3],0%
same,Population Membrane Permeable-Phenotype (%),[3],8% and 7%
same,Population Mitochondria Different-Phenotype (%),[3],23% and 47%
same,Population Mitotic Cells (%),[3],26% and 12%
same,Population Normal (%),[3],100%
same,Population Pyknosed Nuclei (%),[3],24% and 12%
same,Population Tubulin-Different-Phenotype (%),[3],29% and 24%
same,Population Apoptotic (%),[4],90% and 88%
same,Population Fragmented Nuclei (%),[4],18% and 32%
same,Population Healthy Nuclei (%),[4],42% and 24%
same,Population Hoechst High Intensity Objects (%),[4],0% and 1%
same,Population Membrane Permeable-Phenotype (%),[4],65% and 35%
same,Population Mitochondria Different-Phenotype (%),[4],47% and 78%
same,Population Mitotic Cells (%),[4],9% and 12%
same,Population Normal (%),[4],99% and 98%
same,Population Pyknosed Nuclei (%),[4],39% and 43%
same,Population Tubulin-Different-Phenotype (%),[4],94% and 92%
same,Total Cell Count,[4],162 and 59
same,Population Apoptotic (%),[5],88% and 81%
same,Population Healthy Nuclei (%),[5],60% and 81%
same,Population Hoechst High Intensity Objects (%),[5],0%
same,Population Mitochondria Different-Phenotype (%),[5],11% and 26%
same,Population Mitotic Cells (%),[5],11% and 18%
same,Population Normal (%),[5],100%
same,Population Pyknosed Nuclei (%),[5],22% and 14%
same,Population Tubulin-Different-Phenotype (%),[5],24% and 31%
same,Population Apoptotic (%),[6],100% and 92%
same,Population Fragmented Nuclei (%),[6],17% and 50%
same,Population Hoechst High Intensity Objects (%),[6],0% and 1%
same,Population Membrane Permeable-Phenotype (%),[6],74% and 40%
same,Population Mitochondria Different-Phenotype (%),[6],48% and 20%
same,Population Mitotic Cells (%),[6],0% and 7%
same,Population Normal (%),[6],100% and 98%
same,Population Pyknosed Nuclei (%),[6],38% and 41%
same,Population Tubulin-Different-Phenotype (%),[6],94% and 80%
same,Total Cell Count,[6],168 and 63
COc1ccccc1-c1cc(Nc2cccc(CS(N)(=O)=O)c2)ncn1,Population Apoptotic (%),[1],75% and 86%
same,Population Fragmented Nuclei (%),[1],13% and 5%
same,Population Healthy Nuclei (%),[1],75% and 84%
same,Population Hoechst High Intensity Objects (%),[1],0%
same,Population Membrane Permeable-Phenotype (%),[1],7% and 3%
same,Population Mitochondria Different-Phenotype (%),[1],0% and 1%
same,Population Mitotic Cells (%),[1],25% and 13%
same,Population Normal (%),[1],100%
same,Population Pyknosed Nuclei (%),[1],11% and 10%
same,Population Tubulin-Different-Phenotype (%),[1],62% and 80%
same,Population Apoptotic (%),[2],63% and 66%
same,Population Healthy Nuclei (%),[2],82% and 50%
same,Population Hoechst High Intensity Objects (%),[2],0%
same,Population Mitochondria Different-Phenotype (%),[2],1% and 0%
same,Population Mitotic Cells (%),[2],36% and 33%
same,Population Normal (%),[2],100%
same,Population Pyknosed Nuclei (%),[2],12% and 13%
same,Population Tubulin-Different-Phenotype (%),[2],72% and 34%
same,Population Apoptotic (%),[3],80% and 86%
same,Population Healthy Nuclei (%),[3],70% and 88%
same,Population Hoechst High Intensity Objects (%),[3],0%
same,Population Membrane Permeable-Phenotype (%),[3],2% and 1%
same,Population Mitochondria Different-Phenotype (%),[3],2% and 0%
same,Population Mitotic Cells (%),[3],20% and 13%
same,Population Normal (%),[3],100%
same,Population Pyknosed Nuclei (%),[3],8% and 7%
same,Population Tubulin-Different-Phenotype (%),[3],51% and 77%
same,Population Apoptotic (%),[4],80%
same,Population Healthy Nuclei (%),[4],79% and 62%
same,Population Hoechst High Intensity Objects (%),[4],0%
same,Population Mitochondria Different-Phenotype (%),[4],1% and 11%
same,Population Mitotic Cells (%),[4],19% and 20%
same,Population Normal (%),[4],100%
same,Population Pyknosed Nuclei (%),[4],16% and 18%
same,Population Tubulin-Different-Phenotype (%),[4],76% and 50%
same,Population Apoptotic (%),[5],75% and 83%
same,Population Fragmented Nuclei (%),[5],13% and 4%
same,Population Healthy Nuclei (%),[5],77% and 88%
same,Population Hoechst High Intensity Objects (%),[5],0%
same,Population Membrane Permeable-Phenotype (%),[5],8% and 1%
same,Population Mitochondria Different-Phenotype (%),[5],0%
same,Population Mitotic Cells (%),[5],25% and 16%
same,Population Normal (%),[5],100%
same,Population Pyknosed Nuclei (%),[5],9% and 7%
same,Population Tubulin-Different-Phenotype (%),[5],75% and 78%
same,Population Apoptotic (%),[6],66% and 77%
same,Population Fragmented Nuclei (%),[6],18% and 7%
same,Population Healthy Nuclei (%),[6],60% and 73%
same,Population Hoechst High Intensity Objects (%),[6],0%
same,Population Membrane Permeable-Phenotype (%),[6],8% and 6%
same,Population Mitochondria Different-Phenotype (%),[6],6% and 3%
same,Population Mitotic Cells (%),[6],33% and 22%
same,Population Normal (%),[6],100%
same,Population Pyknosed Nuclei (%),[6],20% and 18%
same,Population Tubulin-Different-Phenotype (%),[6],55% and 73%
CNc1ncc2cc(-c3ccc(-c4cccc(C)n4)cc3Cl)c(=O)n(C[C@H]3OC[C@H](N)CO3)c2n1,Population Apoptotic (%),[1],75% and 70%
same,Population Healthy Nuclei (%),[1],33% and 85%
same,Population Hoechst High Intensity Objects (%),[1],0%
same,Population Mitochondria Different-Phenotype (%),[1],7% and 0%
same,Population Mitotic Cells (%),[1],25% and 29%
same,Population Normal (%),[1],100% and 99%
same,Population Pyknosed Nuclei (%),[1],19% and 10%
same,Population Tubulin-Different-Phenotype (%),[1],42% and 70%
same,Population Apoptotic (%),[2],60% and 36%
same,Population Fragmented Nuclei (%),[2],38% and 16%
same,Population Healthy Nuclei (%),[2],28% and 54%
same,Population Hoechst High Intensity Objects (%),[2],5% and 0%
same,Population Membrane Permeable-Phenotype (%),[2],15% and 11%
same,Population Mitotic Cells (%),[2],39% and 63%
same,Population Normal (%),[2],94% and 99%
same,Population Pyknosed Nuclei (%),[2],32% and 29%
same,Population Tubulin-Different-Phenotype (%),[2],50% and 38%
same,Population Apoptotic (%),[3],80% and 76%
same,Population Healthy Nuclei (%),[3],42% and 79%
same,Population Hoechst High Intensity Objects (%),[3],0%
same,Population Mitochondria Different-Phenotype (%),[3],5% and 1%
same,Population Mitotic Cells (%),[3],20% and 23%
same,Population Normal (%),[3],100% and 99%
same,Population Pyknosed Nuclei (%),[3],23% and 12%
same,Population Tubulin-Different-Phenotype (%),[3],50% and 75%
same,Population Apoptotic (%),[4],43% and 53%
same,Population Fragmented Nuclei (%),[4],31% and 17%
same,Population Healthy Nuclei (%),[4],20% and 51%
same,Population Hoechst High Intensity Objects (%),[4],6% and 1%
same,Population Mitochondria Different-Phenotype (%),[4],57% and 19%
same,Population Mitotic Cells (%),[4],56% and 46%
same,Population Normal (%),[4],93% and 98%
same,Population Pyknosed Nuclei (%),[4],47% and 31%
same,Population Tubulin-Different-Phenotype (%),[4],21% and 32%
same,Population Apoptotic (%),[5],75% and 83%
same,Population Healthy Nuclei (%),[5],54% and 80%
same,Population Hoechst High Intensity Objects (%),[5],0%
same,Population Membrane Permeable-Phenotype (%),[5],9% and 2%
same,Population Mitochondria Different-Phenotype (%),[5],4% and 1%
same,Population Mitotic Cells (%),[5],25% and 16%
same,Population Normal (%),[5],100% and 99%
same,Population Pyknosed Nuclei (%),[5],16% and 13%
same,Population Tubulin-Different-Phenotype (%),[5],73% and 79%
same,Population Apoptotic (%),[6],60% and 61%
same,Population Fragmented Nuclei (%),[6],45% and 16%
same,Population Hoechst High Intensity Objects (%),[6],5% and 1%
same,Population Mitotic Cells (%),[6],39% and 38%
same,Population Normal (%),[6],94% and 98%
same,Population Pyknosed Nuclei (%),[6],41% and 34%
same,Population Tubulin-Different-Phenotype (%),[6],44% and 50%
COc1ccncc1C(=O)NC(=O)Nc1ccc(-c2ccccc2)c(C(F)(F)F)c1,Population Apoptotic (%),[1],33% and 36%
same,Population Healthy Nuclei (%),[1],65% and 86%
same,Population Hoechst High Intensity Objects (%),[1],0%
same,Population Membrane Permeable-Phenotype (%),[1],0% and 1%
same,Population Mitochondria Different-Phenotype (%),[1],0% and 1%
same,Population Mitotic Cells (%),[1],66% and 63%
same,Population Normal (%),[1],100%
same,Population Pyknosed Nuclei (%),[1],11% and 9%
same,Population Tubulin-Different-Phenotype (%),[1],58% and 88%
same,Population Apoptotic (%),[2],25% and 33%
same,Population Fragmented Nuclei (%),[2],8% and 2%
same,Population Healthy Nuclei (%),[2],75% and 88%
same,Population Hoechst High Intensity Objects (%),[2],0%
same,Population Membrane Permeable-Phenotype (%),[2],2% and 1%
same,Population Mitochondria Different-Phenotype (%),[2],2% and 1%
same,Population Mitotic Cells (%),[2],75% and 66%
same,Population Normal (%),[2],100%
same,Population Pyknosed Nuclei (%),[2],16% and 9%
same,Population Tubulin-Different-Phenotype (%),[2],67% and 78%
same,Population Apoptotic (%),[3],66% and 57%
same,Population Healthy Nuclei (%),[3],63% and 90%
same,Population Hoechst High Intensity Objects (%),[3],0%
same,Population Membrane Permeable-Phenotype (%),[3],4% and 2%
same,Population Mitochondria Different-Phenotype (%),[3],0% and 1%
same,Population Mitotic Cells (%),[3],33% and 42%
same,Population Normal (%),[3],100%
same,Population Pyknosed Nuclei (%),[3],15% and 6%
same,Population Tubulin-Different-Phenotype (%),[3],62% and 89%
same,Population Apoptotic (%),[4],66% and 31%
same,Population Fragmented Nuclei (%),[4],1% and 3%
same,Population Healthy Nuclei (%),[4],93% and 90%
same,Population Hoechst High Intensity Objects (%),[4],0%
same,Population Membrane Permeable-Phenotype (%),[4],5% and 0%
same,Population Mitochondria Different-Phenotype (%),[4],0%
same,Population Mitotic Cells (%),[4],33% and 68%
same,Population Normal (%),[4],100%
same,Population Pyknosed Nuclei (%),[4],5% and 6%
same,Population Tubulin-Different-Phenotype (%),[4],72% and 79%
same,Population Apoptotic (%),[5],60% and 43%
same,Population Healthy Nuclei (%),[5],70% and 90%
same,Population Hoechst High Intensity Objects (%),[5],0%
same,Population Membrane Permeable-Phenotype (%),[5],2% and 1%
same,Population Mitochondria Different-Phenotype (%),[5],2% and 0%
same,Population Mitotic Cells (%),[5],40% and 56%
same,Population Normal (%),[5],100%
same,Population Pyknosed Nuclei (%),[5],10% and 7%
same,Population Tubulin-Different-Phenotype (%),[5],65% and 90%
same,Population Apoptotic (%),[6],23% and 69%
same,Population Fragmented Nuclei (%),[6],7% and 2%
same,Population Healthy Nuclei (%),[6],81% and 93%
same,Population Hoechst High Intensity Objects (%),[6],0%
same,Population Membrane Permeable-Phenotype (%),[6],0%
same,Population Mitochondria Different-Phenotype (%),[6],0%
same,Population Mitotic Cells (%),[6],76% and 30%
same,Population Normal (%),[6],100% and 99%
same,Population Pyknosed Nuclei (%),[6],10% and 4%
same,Population Tubulin-Different-Phenotype (%),[6],83%

# Source: ChEMBL document CHEMBL5303300, “EUbOPEN Chemogenomics Library - Multiplex” (2023)
